In article PMC7501995 (Cell metabolism, 2020):
“Also recorded” adds a separate entry of the source.

What was measured:
[1] = test system: TXNIP mRNA expression in INS-1 cells; assay: TXNIP mRNA expression by qRT-PCR in INS-1 cells; assay type: cell-based; conditions: rat INS-1 cells, 25 mM glucose, 1 μM, 24 h, qPCR
Procedure, shortened: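 INS-1 cells, C57BL/6J mouse islets (collagenase XI-isolated) or human islets (at least three donors, same-donor controls) kept overnight in 5 mM glucose RPMI 1640. Then incubated 24 h in 25 mM glucose RPMI 1640 with or without 1 µM test compound. TXNIP and related mRNAs measured by qRT-PCR; n = 6 (INS-1) or 3 (mouse islets) independent experiments.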

[2] = test system: polymerase II (Pol II) binding to the TXNIP promoter; assay: Chromatin immunoprecipitation of Pol II in INS-1 cells; assay type: cell-based, rat; conditions: ChIP
Procedure, shortened: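 INS-1 cells crosslinked in 1% formaldehyde/PBS for 15 min, then quenched with glycine. Lysed in SDS/Triton buffer, pH 8.1, with protease inhibitors, and sonicated (10 × 30 s pulses). 500 µg precleared lysate incubated with 4 µg anti-Pol II antibody or control IgG overnight at 4°C; 1/10 kept as input. Complexes captured on Protein A-Sepharose for 3 h, then washed in lysis, wash, LiCl and TE buffers. Regions probed: E-box, upstream TXNIP and IRS2 site. n = 3 independent experiments.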

TXNIP-deficient mice = assay: SRI-37330 treatment of TXNIP-deficient mice; assay type: in vivo, mouse
[3] = Cellular cytotoxicity assay; assay type: cell-based; conditions: in vitro
L-type calcium channels = assay: Calcium channel blockade; conditions: in contrast to verapamil
[4] = test system: primary mouse hepatocytes; assay: Gene expression by qRT-PCR in primary hepatocytes; assay type: cell-based
Procedure, shortened: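 Primary hepatocytes from male C57BL/6J, liver-specific glucagon receptor knockout or Txnip-deficient mice, seeded on collagen at 3×10^5 cells/well in serum-free DMEM. After 4 h attachment, medium changed and cells given varying test compound concentrations for 24 h. Pck1/G6pc read in the presence of glucagon. mRNA quantified by qRT-PCR; n = 3 for knockout hepatocytes.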

αTC1-6 alpha cells = assay: Alpha cell glucagon expression and secretion; assay type: cell-based, mouse; conditions: αTC1-6 cells
Procedure, shortened: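 αTC1-6 mouse alpha cells grown in DMEM with 10% FBS, 16.7 mM glucose, 1 mM sodium pyruvate and 15 mM HEPES at 37°C, 5% CO2. Cells exposed to 5 µM test compound or vehicle for 1 h. Low-glucose secretion run at 1.67 mM glucose. Secreted glucagon measured by mouse glucagon ELISA; protein measured by BCA assay.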

db/db mice [5] = assay: Oral treatment of obese, diabetic db/db mice; assay type: in vivo, mouse
[6] = test system: primary mouse hepatocytes; assay: Hepatocyte cAMP production; assay type: cell-based
Procedure, shortened: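 Primary hepatocytes came from anesthetized lean chow-fed male C57BL/6J mice, liver-specific glucagon receptor knockout mice, or Txnip-deficient mice. They were plated on collagen at 3 × 10^5 cells/well in serum-free DMEM and left 4 h to attach. Medium was then changed and cells were exposed to graded test-compound concentrations with glucagon for 24h. Cells were washed twice in PBS and harvested in 0.1M HCl. Intracellular cAMP was measured by direct immunoassay; n = 3 independent experiments.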

human TXNIP promoter = assay type: cell-based; conditions: INS-1 cells, 25 mM glucose, 5 μM, 24 h
Procedure, shortened: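 INS-1 cells transfected with SV40-E-box or SV40-Control firefly plasmid (0.4 µg/mL) plus pRL-TK renilla control (10 ng/mL). After 18 h, switched to 5 mM glucose for 6 h, then to 25 mM glucose. Treated with or without 5 µM test compound for 24 h. Read by dual-luciferase assay; n = 6 independent experiments.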

db/db mice [7] = assay: Hyperinsulinemic-euglycemic clamp in db/db mice; assay type: in vivo, mouse
Procedure, shortened: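 Lean C57BL/6J or db/db mice given a jugular vein catheter 5–6 days beforehand; treated with test compound and fasted overnight. 2 h hyperinsulinemic-euglycemic clamp run in awake mice with human insulin (150 mU/kg prime, then 2.5 mU/kg/min). Tissue uptake in gastrocnemius and epididymal WAT from 2-[14C]DG-6-phosphate, separated by ion-exchange, and the plasma 2-[14C]DG profile. n = 5–6 mice/group.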

[8] = test system: TXNIP protein levels in INS-1 cells; assay: TXNIP protein immunoblotting in INS-1 cells; assay type: cell-based, rat; conditions: 24h
Procedure, shortened: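 Rat INS-1 beta-like cells were grown at 37°C in humidified 5% CO2. Whole-cell protein extracts were prepared and protein was quantified by BCA assay. Equal protein amounts were loaded per lane for TXNIP immunoblotting.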

[9] = test system: human islet gene expression; assay: RNA sequencing of human islets; assay type: cell-based; conditions: 25 mM glucose, 1 μM
Procedure, shortened: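 Human islets (IIDP; same-donor controls) held overnight at 5 mM glucose, then 24 h at 25 mM glucose with or without 1 µM test compound. RNA extracted with miRNeasy. Libraries prepared as TruSeq stranded mRNA and sequenced single-end at about 43 million reads/sample.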

[10] = test system: C57BL/6J mice rendered diabetic by multiple low-dose STZ; assay: Multiple low-dose STZ-induced diabetes in C57BL/6J mice; assay type: in vivo, mouse

CS(=O)(=O)NCC1CCCN(c2ncnc3ccc(C(F)(F)F)cc23)C1 (stereo not drawn) [SRI-37330, N-((1-(6-(trifluoromethyl)quinazolin-4-yl)piperidin-3-yl)methyl)methanesulfonamide]
TXNIP expression in the context of high glucose [1]: significantly inhibit TXNIP expression
Pol II binding to the E-box motif region of the TXNIP promoter [2]: effectively inhibited
Pol II binding to upstream TXNIP promoter region and to IRS2 site [2]: but not to an upstream TXNIP promoter region or to an established Pol II binding site
glucose homeostasis and serum glucagon (TXNIP-deficient mice): no longer able to further improve glucose homeostasis or lower serum glucagon levels
serum glucagon levels (TXNIP-deficient mice): even elevated
cytotoxicity [3]: no cytotoxicity
calcium channel blocker activity (L-type calcium channels): not a calcium channel blocker
effect on glucagon-induced expression of Pck1 and G6pc ([4]; primary hepatocytes of liver-specific glucagon receptor knockout mice (GcgR−/−L)): completely blunted
glucagon-induced expression of Pck1 and G6pc ([4]; primary hepatocytes of wild-type C57BL/6J mice, 5 μM, 24h): inhibited
TXNIP signaling genes in primary hepatocytes or livers ([4]; primary hepatocytes or livers of treated mice): not affected
glucagon content (αTC1-6 alpha cells; 5 μM, 1h): did not lower proglucgon gene expression or glucagon content
glucagon secretion (αTC1-6 alpha cells; 5 μM, 1h): significantly lower glucagon secretion
proglucagon gene expression (αTC1-6 alpha cells; 5 μM, 24 h): did not lower proglucgon gene expression or glucagon content
glucagon secretion in the context of low glucose (αTC1-6 alpha cells; 1.67 mM glucose): no effect on glucagon secretion
glucagon secretion maximally stimulated by arginine and norepinephrine (αTC1-6 alpha cells; arginine 20 mM, norepinephrine 10 μM): no longer able to inhibit glucagon secretion
hepatic steatosis (liver histology) (db/db mice [5]; db/db mice): dramatically improved the severe steatosis
alpha cell mass (db/db mice [5]; db/db mice, islet morphometry): small, but significant decline in alpha cell mass
alpha cell number (db/db mice [5]; db/db mice, islet morphometry): clear trend towards lower alpha cell number
beta cell mass and number (db/db mice [5]; db/db mice, islet morphometry): remained unchanged
fasting blood glucose (db/db mice [5]; db/db mice, oral): significantly downregulated
fasting serum glucagon (db/db mice [5]; db/db mice, oral): significant downregulate
fasting serum insulin (db/db mice [5]; db/db mice, oral): remained unchanged
body weight (db/db mice [5]; db/db mice, oral, 4 weeks): did not affect body weights
non-fasting blood glucose (db/db mice [5]; db/db mice, oral, 4 weeks): decreased significantly within 3 days of starting SRI-37330 treatment and returned to euglycemic levels
effectiveness by oral gavage twice a day (db/db mice [5]; obesity-induced diabetes, gavage 12 h apart): confirmed its effectiveness in obesity- as well as STZ-induced diabetes
cAMP production ([6]; GcgR−/−L hepatocytes, glucagon present): no longer able to inhibit hepatocyte glucose output or cAMP production
glucagon-induced cAMP production ([6]; primary hepatocytes of TXNIP-deficient mice): maintained its ability to block glucose output and glucagon-induced cAMP production
glucagon-induced production of cAMP ([6]; wild-type primary hepatocytes, 24h, glucagon): significantly downregulated in a dose-dependent manner
effect on heterologous SV40 promoter coupled with the TXNIP E-box motif (human TXNIP promoter): confer SRI-37330 responsiveness
basal hepatic glucose production (db/db mice [7]): significantly lower basal hepatic glucose production
glucose infusion rate (db/db mice [7]): not significantly different
hepatic insulin action (db/db mice [7]): not significantly different
insulin-stimulated glucose uptake in skeletal muscle (db/db mice [7]): remained unchanged
insulin-stimulated glucose uptake in white adipose tissue (db/db mice [7]): remained unchanged
TXNIP protein levels [8]: inhibited TXNIP protein levels in a dose-dependent manner
BCL2L1 expression ([9]; confirmed by qRT-PCR): upregulated
CTGF expression ([9]; confirmed by qRT-PCR): upregulated
IGF-1R expression ([9]; confirmed by qRT-PCR): upregulated
MAFA expression ([9]; confirmed by qRT-PCR): upregulated
MLXIPL expression ([9]; confirmed by qRT-PCR): downregulated
NLRP1 expression ([9]; confirmed by qRT-PCR): lower expression
general transcription ([9]; three donors, 24 h, RNA sequencing): does not inhibit general transcription
urine glucose, fold lower than in untreated or empagliflozin-treated animals ([10]; STZ mice): more than 10 fold
blood glucose control compared to metformin or empagliflozin ([10]; STZ mice, drinking water): slightly better blood glucose control than metformin or empagliflozin
body weight at the end of the experiment ([10]; STZ mice, vs untreated): higher body weight
fasting blood glucose ([10]; STZ mice, vs untreated): lower fasting blood glucose
fasting serum insulin ([10]; STZ mice, vs untreated): higher; also recorded: almost two-fold elevation
serum triglycerides ([10]; STZ mice, only treatment with this effect): significantly lower serum triglycerides
fasting serum glucagon, fold lower than untreated ([10]; STZ-diabetic mice): 3.6 fold
effectiveness by oral gavage twice a day ([10]; STZ-induced diabetes, gavage 12 h apart): confirmed its effectiveness in obesity- as well as STZ-induced diabetes
dose-dependence of glucose lowering ([10]; oral gavage twice a day): dose-dependence of the glucose-lowering effects
